The list is not random: actives were taken first. Their share in the collection is about 3.2%.
LEDGF integ inh: blocks HIV-1 LEDGF/p75-dependent DNA integration | inhibition, % at 3.7 µM | 370,000 tested, 0.64% active | TR-FRET IN-LEDGF/p75 DNA integration, Eu/Cy5;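 active = inhibition above the screen-wide mean plus 3 SD, cut at about 13% in these data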;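 also: signal is the Cy5 over europium emission ratio at 671 and 618 nm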
PRMT1 FP inh: PRMT1 (human) inhibition, primary screen; recombinant PRMT1, activity-based probe fluorescence polarization; Q99873; AID 652257; inhibition, % at 2.79 µM; 370,000 tested, 1.3% active;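 active = inhibition above about 21% made by adding two undisclosed values, limit read from the data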
ABHD4 inh: inhibits mouse alpha/beta hydrolase domain 4; Q8VD66; purified mABHD4, FP-Rh probe fluorescence polarization; inhibition, % at 8.92 µM; 370,000 tested, 0.54% active; AID 720543;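 active = inhibition exceeding the mean over every tested compound plus 3 SD, cut at about 30% in these data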
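Test system: mABHD4 protein | Buffer or medium: HEPES pH 7.0 buffer, 150 mM NaCl, 0.01% Pluronic F-127 | Probe or stimulus: FP-Rh fluorescent activity-based probe, added after compound pre-incubation | Timing: Pre-incubation 45 min, probe exposure 60 min, at 25 °C | Technique: Fluorescence polarization, excitation 525 nm, emission 598 nm, BODIPY TMR filters | Repeats: Single well per compound (singlicate)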
HTRA1 inhibitor: inhibitors of human serine peptidase HTRA1; inhibition, % at 5.96 µM; 340,000 tested, 0.5% active; Q92743; recombinant HTRA1, FP-rhodamine activity-based probe, fluorescence polarization; in the data active = inhibition above about 36%
Target sequence (Q92743 whole entry, looked up): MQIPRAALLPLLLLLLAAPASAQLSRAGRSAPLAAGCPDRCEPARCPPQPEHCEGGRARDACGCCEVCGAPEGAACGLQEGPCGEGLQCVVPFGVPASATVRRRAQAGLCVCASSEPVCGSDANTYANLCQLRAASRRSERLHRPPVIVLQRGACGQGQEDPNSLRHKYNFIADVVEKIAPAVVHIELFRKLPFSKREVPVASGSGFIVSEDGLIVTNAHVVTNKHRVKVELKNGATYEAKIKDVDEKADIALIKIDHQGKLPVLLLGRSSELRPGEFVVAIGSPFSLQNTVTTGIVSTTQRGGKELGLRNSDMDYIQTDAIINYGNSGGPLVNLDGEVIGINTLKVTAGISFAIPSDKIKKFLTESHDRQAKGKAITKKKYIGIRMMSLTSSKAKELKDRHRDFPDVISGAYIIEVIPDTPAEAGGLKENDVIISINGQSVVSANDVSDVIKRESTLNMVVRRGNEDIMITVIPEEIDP
DAGLB inh: blocks human DAGLB lipase activity | Q8NCG7 | HEK293T DAGLB membrane lysate, EnzChek fluorogenic substrate | inhibition, % at 5.17 µM | 340,000 tested, 0.059% active | AID 504411; in the data active = inhibition above about 34%
rCAG binder: r(CAG) repeat RNA binding; TO-PRO-1 dye displacement fluorescence; inhibition, % at 3 µM; 370,000 tested, 1.3% active; AID 651821;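 active = inhibition above the plate cutoff, the mean of all test compounds on that plate plus 3 SD, cut at about 35% in these data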;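 also: higher means more dye released from RNA so lower well fluorescence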
rCAG binder conf: r(CAG) RNA repeat binding, confirmation; inhibition, % at 3 µM; 4,300 tested, 70% active; shares compounds with rCAG binder; TO-PRO-1 dye displacement fluorescence;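 active = inhibition above a per-plate cutoff, the mean inhibition of sample wells plus 3 SD, cut at about 35% in these data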;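 also: loss of TO-PRO-1 fluorescence as compound displaces dye from 1x1 AA loop RNA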
dCAG dye counter: DNA CAG dye complex inhibition counter-screen. shares compounds with rCAG binder. d(CAG) DNA oligo TO-PRO-1 dye displacement, fluorescence. inhibition, % at 3 µM. 4,300 tested, 94% active. AID 652068;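 active = inhibition above its plate's cutoff, the mean test-well inhibition plus 3 SD, cut at about 4.8% in these data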;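 also: hits displace the dye from DNA and so lower well fluorescence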
dCAG dye DR: counter-screen for rCAG binders: inhibitors of DNA CAG TO-PRO-1 complex. DNA CAG/GTC duplex TO-PRO-1 dye displacement fluorescence. shares compounds with rCAG binder. 250 tested, 20% active. IC50, µM; in the data active = IC50 below about 10 µM
Numbers stand for hits; . = inactive; / = not tested or not shown; ! = not confirmed by another sample.

SMILES | LEDGF integ inh | PRMT1 FP inh | ABHD4 inh | HTRA1 inhibitor | DAGLB inh | rCAG binder | rCAG binder conf | dCAG dye counter | others
CCCCC(=O)NC(c1ccc(OC)cc1)c1ccc2cccnc2c1O (configuration not stated) | . | . | . | . | . | . | / | /
NC(=O)CSc1oc(-c2ccco2)nc1S(=O)(=O)c1ccc(Cl)cc1 | / | / | / | . | . | / | / | /
Cc1ccsc1CCNC(=O)C1CCC(=O)N(CCc2cccc(F)c2)C1 (configuration not stated) | . | . | . | . | . | . | / | /
O=C(CSc1nnc(C2CC2)n1-c1ccccc1)NCCN1C(=O)CSC1=O | . | . | . | . | . | . | / | /
CCOC(=O)C1=C(C)N=C2c3ccccc3C(=O)C2C1c1ccc(C)cc1 (configuration not stated) | . | . | . | . | . | . | / | /
CCc1ccc(C#CC2=CC(=O)CC(C)(C)C2)cc1 | . | . | . | . | . | . | / | /
Cc1noc(NS(=O)(=O)c2ccc(NC(=O)CCC3CCCCC3)cc2)c1C | . | . | . | . | . | 45 | 46 | 8.6 | dCAG dye DR=.
Cc1ccc(C(=O)N2CCCCC2)cc1NC1=C(Cl)C(=O)N(Cc2ccccc2)C1=O | . | . | . | . | . | . | / | /
Cc1ccc2nc(NC(=O)c3ccc(NS(=O)(=O)c4cccs4)cc3)sc2c1 | . | . | . | . | . | 43 | 61 | 23
CSc1ccc(/C=C(\C(=O)O)c2ccc(S(=O)(=O)N3CCCC3)s2)cc1 | . | . | . | . | . | 39 | . | 10
O=C(CSC1=NS(=O)(=O)c2cc(Cl)ccc2N1)Nc1ccccc1C(F)(F)F | . | . | . | . | . | 52 | 52 | 11 | dCAG dye DR=.
CCCCNC(=O)c1onc(CSc2cccc(OCC)c2)c1C(=O)O | . | . | . | . | . | 44.8 | . | .
N#C/C(=C\c1ccccc1OCc1ccc(C(=O)O)cc1)C(=O)Nc1ccc(O)cc1 | . | . | . | . | . | 44.0 | . | 10.0
O=c1[nH]c2ccc(S(=O)(=O)N3CCC(Cc4ccccc4)CC3)cc2o1 | . | . | . | . | . | 48 | 46 | 14
COc1cccc(NC(=O)CN(C)C(=O)c2cccc(S(=O)(=O)N3c4ccccc4CC3C)c2)c1 (configuration not stated) | . | . | . | . | . | . | / | /
COc1cccc(-c2nn(-c3ccc(C)cc3)cc2C(=O)NCC(c2cccs2)N2CCOCC2)c1 (configuration not stated) | . | . | . | . | . | . | / | /
O=C(CN1C2CCCC1CC(NC(=O)C1CCCCC1)C2)NCc1ccc(F)cc1 (configuration not stated) | . | . | . | . | . | . | / | /
NC(=O)c1c(NC(=O)COC(=O)c2ccc(O)c(Cl)c2)sc2c1CCCC2 | . | . | . | . | . | 39 | 43 | 15
O=C(O)c1cccc(NC(=O)c2cn(-c3ccccc3)nc2-c2ccc([N+](=O)[O-])cc2)c1 | . | . | . | . | . | . | / | /
Cc1noc(C(=O)Nc2cccc(O)c2)c1Cl | . | . | . | . | . | . | / | /
CCCCNC(=O)c1onc(CSc2cccc3ccccc23)c1C(=O)O | . | . | . | . | . | 61.5 | 53.2 | 14.4 | dCAG dye DR=.
O=C1OC(c2cc(Br)c(O)c(Br)c2)c2ccccc21 (configuration not stated) | . | . | . | . | . | . | / | /
O=C(N/N=C/c1cn(Cc2cccc(F)c2)c2ccccc12)c1cc(O)cc(O)c1 | 39 | . | . | . | . | 50 | 52 | 29
Cc1ccc(C)c(S(=O)(=O)C(C#N)c2nc3ccccc3nc2N2CC(C)OC(C)C2)c1 (configuration not stated) | . | . | . | . | . | 38 | 75 | 41
O=C(NC1CCCC1)C1C(c2ccc(C(F)(F)F)cc2)=Nc2ccccc2N1C(=O)c1cccc2ccccc12 (configuration not stated) | . | . | . | / | / | . | / | /
SMILES | LEDGF integ inh | PRMT1 FP inh | ABHD4 inh | HTRA1 inhibitor | DAGLB inh | rCAG binder | rCAG binder conf | dCAG dye counter | others
COC12CC(=O)C(C(C)=O)=C(O)C1(C)c1c(O)c(C)c(O)c(C(C)=O)c1O2 (configuration not stated) | . | . | . | / | / | 55 | 67 | 30
C[C@H]1COc2cc(Br)ccc2S(=O)(=O)N1Cc1cn(Cc2ccc(Cl)cc2)nn1 | . | . | . | / | / | . | / | /
CC(=O)Oc1ccc(/C=C(\NC(=O)c2cccc(Br)c2)C(=O)Nc2ccc(C(=O)O)cc2)cc1 | . | . | . | . | . | 50.0 | . | 6.4
COc1ccc(C)cc1NC(=O)CN(C)S(=O)(=O)c1cnc[nH]1 | . | . | . | . | . | . | / | /
COc1ccccc1-n1c(SCC(=O)O)nc2c(sc(=S)n2-c2ccccc2C)c1=O | . | . | . | . | . | . | / | /
S=c1[nH]nc(-c2cc(-c3ccccc3)n[nH]2)n1N=Cc1cccc(Oc2ccccc2)c1 | . | . | . | / | / | 66 | 61 | 31
Cc1ccc(OCC(=O)N/N=C\c2ccc(-c3cccc(C(=O)O)c3)o2)c(C)c1 | . | . | . | . | . | 45.6 | 41.6 | 11.0
CC(Cc1ccccc1)N/C=C1\CC(=O)NC1=O (configuration not stated) | . | . | . | . | . | . | / | /
Nc1ccc(S(=O)(=O)Nc2nc(-c3ccccc3)cc(-c3ccccc3O)n2)cc1 | . | . | . | . | . | 58 | 54 | 18
CCOC(=O)CSc1nnc(-c2ccc(S(=O)(=O)N3CCOCC3)cc2)n1-c1ccccc1 | . | . | . | . | . | . | / | /
Fc1ccc(-c2n[nH]c(=S)n2N=Cc2cccc(OCc3ccccc3)c2)cc1 | . | . | . | / | / | 58 | 51 | 18
Nc1nc(N)nc(-c2ccccn2)n1 | . | . | . | . | . | . | / | /
CC(C)CCCCCCCCc1cccc(O)c1C(=O)O | . | . | . | / | / | 89 | 86 | 52
O=C(O)c1cccc(NC(CNS(=O)(=O)c2ccc(Cl)cc2)c2ccccc2)c1 (configuration not stated) | . | . | . | . | . | 43 | 37 | 11
Cc1nn(CCc2nn[nH]n2)c2nc(-c3ccc(Br)cc3)cc(C(F)(F)F)c12 | . | . | . | . | . | 44 | 71 | 25 | dCAG dye DR=.
Cc1ccc(-n2c(=S)sc3c(=O)n(-c4ccccc4F)c(SCC(=O)O)nc32)cc1C | . | . | . | . | . | 47 | 46 | 13
CC(C)N1C(=O)S/C(=C/c2ccccc2OCc2ccc(C(=O)O)cc2)C1=O | . | . | . | . | . | 55 | 56 | 17
CC1CCC(NC(=O)C2CC(=O)N(c3ccc(Cl)cc3)C2)CC1 (configuration not stated) | . | . | . | . | . | . | / | /
CCCC1=NN2C(=N)/C(=C\c3ccc(SCc4ccco4)o3)C(=O)N=C2S1 | / | / | / | . | . | / | / | /
COc1c(C)cc(C(O)c2ncc(-c3cccc(F)c3)[nH]2)cc1C (configuration not stated) | . | . | . | / | / | . | / | /
COc1ccc(S(=O)(=O)N2CCCCCC2)cc1NS(=O)(=O)c1cc(C(=O)O)cc(C)c1C | . | . | . | . | . | 47 | . | 5.9

High-throughput results as filed in PubChem BioAssay.
